Measured values from ChEMBL document CHEMBL4261571, “Development of highly active anti-Pneumocystis bisbenzamidines: insight into the influence of selected substituents on the in vitro activity” (Medchemcomm, 2017).
The source made the active and inactive calls. The rule behind the calls is not given here.

Key:
[1] = system: Pneumocystis carinii; assay: Antipneumocystis activity against Pneumocystis carinii at 100 ug/ml after 24 to 72 hrs by ATP-based luciferin-luciferase assay; type: functional, organism-based
Summary of the method: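 Single high-dose screen at 100 µg/ml against rat-derived, cryopreserved P. carinii in RPMI 1640 at 36 °C, 5% CO2, read at 24, 48 and 72 h. ATP was measured by luminescence after background subtraction, with triplicate wells of duplicate assays averaged. % ATP reduction was calculated relative to media control. Controls were media, DMSO vehicle, ampicillin 10 µg/ml and pentamidine isethionate 1 µg/ml.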

[2] = system: Pneumocystis carinii; assay: Antipneumocystis activity against Pneumocystis carinii after 24 to 72 hrs by ATP-based luciferin-luciferase assay; type: functional, organism-based
Summary of the method: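 P. carinii from immunosuppressed rat lungs (methylprednisolone 20 mg/kg s.c. weekly) was cryopreserved. It was exposed to compounds diluted in RPMI 1640 at 36 °C, 5% CO2, for 24, 48 and 72 h. ATP was measured by luciferin-luciferase luminescence after background subtraction. Triplicate wells of duplicate assays were averaged. % ATP reduction was calculated against media control, and IC50 came from linear regression.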

[3] = system: A549; assay: Cytotoxicity against human A549 cells assessed as decrease in cell viability after 24 to 72 hrs by ATP-based luciferin-luciferase assay
Summary of the method: (§1)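 A549 cells in DMEM and L2 cells in F12, each with 10% fetal calf serum, 1% MEM vitamins and 1% NEAA, were plated at 2 × 10^5/ml and grown to confluence. They were exposed first to 100 µg/ml, then to 100, 10, 1 and 0.1 µg/ml, for 24, 48 and 72 h in duplicate wells. Cells were lysed with 0.1 M NaOH and ATP was read by luciferin-luciferase luminescence. IC50 came from linear regression of % ATP reduction.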

[4] = Cytotoxicity against rat L2 cells assessed as decrease in cell viability after 24 to 72 hrs by ATP-based luciferin-luciferase assay; summary of the method: as §1
[5] = molecular target: Luciferin 4-monooxygenase (Photinus pyralis) (UniProt P08659); assay: Effect on luciferin/firefly luciferase reaction assessed as quench effect at 100 ug/ml
Sequence of Luciferin 4-monooxygenase (Photinus pyralis) (P08659 whole entry): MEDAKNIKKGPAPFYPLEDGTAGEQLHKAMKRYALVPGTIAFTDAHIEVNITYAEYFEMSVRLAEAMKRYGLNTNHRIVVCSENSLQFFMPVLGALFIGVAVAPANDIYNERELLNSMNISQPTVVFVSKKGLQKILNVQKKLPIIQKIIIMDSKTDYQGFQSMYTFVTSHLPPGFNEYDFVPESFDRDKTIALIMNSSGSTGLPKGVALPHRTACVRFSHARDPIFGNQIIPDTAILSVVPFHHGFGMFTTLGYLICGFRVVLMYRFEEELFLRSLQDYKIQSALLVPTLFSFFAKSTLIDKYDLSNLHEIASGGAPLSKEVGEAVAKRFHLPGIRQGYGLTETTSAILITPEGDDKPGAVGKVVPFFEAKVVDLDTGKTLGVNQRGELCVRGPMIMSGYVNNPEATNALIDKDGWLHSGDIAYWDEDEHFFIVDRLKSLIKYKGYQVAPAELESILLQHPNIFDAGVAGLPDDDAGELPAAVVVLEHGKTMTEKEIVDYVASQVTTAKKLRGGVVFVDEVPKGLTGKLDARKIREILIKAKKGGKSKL

C/N=C(\NC)c1ccc(CN2CCN(Cc3ccc(/C(=N/C)NC)cc3)CC2)cc1
Activity [1]: inactive

c1cc(C2=NCCN2)ccc1SCCOCCSc1ccc(C2=NCCN2)cc1
IC50 [2]: 0.01 µM | IC50 [3]: 30.6 µM | IC50 [4]: > 100 µM | Activity [1]: Active | Activity [5]: inactive

N=C(N)c1ccc(OCCOCCOc2ccc(C(=N)N)cc2[N+](=O)[O-])c([N+](=O)[O-])c1
IC50 [2]: 0.014 µM | IC50 [3]: > 100 µM | IC50 [4]: 176 µM | Activity [1]: Active | Activity [5]: inactive

N=C(N)c1ccc(OCCOCCOc2ccc(C(=N)N)cc2N)c(N)c1
IC50 [2]: 0.011 µM | IC50 [3]: > 100 µM | IC50 [4]: > 100 µM | Activity [1]: Active | Activity [5]: inactive

CN(C(=O)CCCCC(=O)N(C)c1ccc(C(=N)N)cc1)c1ccc(C(=N)N)cc1
IC50 [2]: 0.012 µM | IC50 [3]: > 100 µM | IC50 [4]: > 100 µM | Activity [1]: Active | Activity [5]: inactive

N=C(N)c1ccc(NC(=O)CSCC(=O)Nc2ccc(C(=N)N)cc2)cc1
IC50 [2]: 0.568 µM | IC50 [3]: > 100 µM | IC50 [4]: > 100 µM | Activity [1]: Active | Activity [5]: inactive

N=C(N)c1ccc(OCCCCCOc2ccc(C(=N)N)cc2)cc1 [PENTAMIDINE]
IC50 [4]: 33.8 µM

Cc1cc(C(=N)N)cc(C)c1OCCOCCOc1c(C)cc(C(=N)N)cc1C
IC50 [2]: 0.175 µM | IC50 [3]: 75.8 µM | IC50 [4]: 16.7 µM | Activity [1]: Active | Activity [5]: inactive

N=C(N)c1ccc(NC(=O)COCC(=O)Nc2ccc(C(=N)N)cc2)cc1
IC50 [2]: 0.146 µM | IC50 [3]: > 100 µM | IC50 [4]: > 100 µM | Activity [1]: Active | Activity [5]: inactive

CCN(CCOc1ccc(C(=N)N)cc1)CCOc1ccc(C(=N)N)cc1
IC50 [2]: < 0.209 µM | IC50 [3]: > 100 µM | IC50 [4]: > 100 µM | Activity [1]: Active | Activity [5]: inactive

N=C(N)c1ccc(NCCOCCNc2ccc(C(=N)N)cc2[N+](=O)[O-])c([N+](=O)[O-])c1
IC50 [2]: 0.062 µM | IC50 [3]: > 100 µM | IC50 [4]: > 100 µM | Activity [1]: Active | Activity [5]: inactive

Cc1cc(C(=N)N)cc(C)c1OCCCCCOc1c(C)cc(C(=N)N)cc1C
IC50 [2]: < 0.213 µM | IC50 [3]: 32.2 µM | IC50 [4]: 19 µM | Activity [1]: Active | Activity [5]: inactive

Cc1cc(C(=N)N)cc(C)c1OCCN(CCOc1c(C)cc(C(=N)N)cc1C)S(=O)(=O)c1ccccc1
IC50 [2]: 1.52 µM | IC50 [3]: > 100 µM | IC50 [4]: > 100 µM | Activity [1]: Active | Activity [5]: inactive

N=C(N)c1ccc(NCCOCCNc2ccc(C(=N)N)cc2N)c(N)c1
IC50 [2]: < 0.175 µM | IC50 [3]: > 100 µM | IC50 [4]: > 100 µM | Activity [1]: Active | Activity [5]: 15%

COc1cc(C(=N)N)cc(Br)c1OCCCCCOc1c(Br)cc(C(=N)N)cc1OC
IC50 [2]: 0.036 µM | IC50 [3]: 26.3 µM | IC50 [4]: 29.5 µM | Activity [1]: Active | Activity [5]: inactive

CCCCNC(=N)c1ccc(CN2CCN(Cc3ccc(C(=N)NCCCC)cc3)CC2)cc1
IC50 [2]: 0.083 µM | IC50 [3]: > 100 µM | IC50 [4]: > 100 µM | Activity [1]: Active | Activity [5]: inactive

CN(C(=O)CCCC(=O)N(C)c1ccc(C(=N)N)cc1)c1ccc(C(=N)N)cc1
IC50 [2]: 0.303 µM | IC50 [3]: > 100 µM | IC50 [4]: > 100 µM | Activity [1]: Active | Activity [5]: inactive

CCCCCNC(=N)c1ccc(CN2CCN(Cc3ccc(C(=N)NCCCCC)cc3)CC2)cc1
IC50 [2]: 0.041 µM | IC50 [3]: > 100 µM | IC50 [4]: > 100 µM | Activity [1]: Active | Activity [5]: inactive

N=C(N)c1ccc(SCCOCCSc2ccc(C(=N)N)cc2)cc1
IC50 [2]: < 0.223 µM | IC50 [3]: 50.9 µM | IC50 [4]: 26.4 µM | Activity [1]: Active | Activity [5]: inactive

CCCNC(=N)c1ccc(CN2CCN(Cc3ccc(C(=N)NCCC)cc3)CC2)cc1
IC50 [2]: 1.69 µM | IC50 [3]: > 100 µM | IC50 [4]: > 100 µM | Activity [1]: Active | Activity [5]: inactive

CN(C(=O)CCC(=O)N(C)c1ccc(C(=N)N)cc1)c1ccc(C(=N)N)cc1
IC50 [2]: 0.076 µM | IC50 [3]: > 100 µM | IC50 [4]: > 100 µM | Activity [1]: Active | Activity [5]: inactive

N=C(N)c1ccc(CN2CCN(Cc3ccc(C(=N)N)cc3)CC2)cc1
IC50 [2]: 0.109 µM | IC50 [3]: > 100 µM | IC50 [4]: > 100 µM | Activity [1]: Active | Activity [5]: inactive
